STEP inh: STEP (human) phosphatase inhibition; inhibition, % at 20 µM; recombinant STEP, OMFP fluorogenic substrate, fluorescence; 360,000 tested, 0.25% active; P54829; AID 588621;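 active = inhibition at 20 µM, scaled per plate between control wells, above about 37%, limit read from the data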;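 also: 0% = DMSO with enzyme and substrate and 100% = substrate only without enzyme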
Target sequence (P54829 whole entry, looked up): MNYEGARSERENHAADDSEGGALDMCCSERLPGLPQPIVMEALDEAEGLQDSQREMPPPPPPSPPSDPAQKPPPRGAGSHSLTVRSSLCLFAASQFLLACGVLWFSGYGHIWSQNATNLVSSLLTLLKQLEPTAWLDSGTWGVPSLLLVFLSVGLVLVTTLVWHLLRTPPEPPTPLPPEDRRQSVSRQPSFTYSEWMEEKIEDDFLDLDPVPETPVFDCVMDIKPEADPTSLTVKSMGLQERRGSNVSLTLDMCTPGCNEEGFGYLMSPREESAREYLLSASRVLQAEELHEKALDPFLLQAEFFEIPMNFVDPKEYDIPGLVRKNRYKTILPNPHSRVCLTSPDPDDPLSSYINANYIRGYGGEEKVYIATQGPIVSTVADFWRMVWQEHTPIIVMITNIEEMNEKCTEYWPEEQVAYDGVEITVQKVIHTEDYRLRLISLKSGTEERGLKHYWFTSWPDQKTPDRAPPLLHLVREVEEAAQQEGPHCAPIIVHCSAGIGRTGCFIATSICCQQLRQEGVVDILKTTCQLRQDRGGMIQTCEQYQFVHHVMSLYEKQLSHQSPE
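Measure: Control-normalized % inhibition with plate pattern correction | Test system: STEP phosphatase, cell-free reaction | Medium: pH 6.0 Bis-Tris with DTT and Tween 20 | Technique: Fluorescence, 480/540 nm | Times: Reaction 20 min, ambient temperature | Doses: Single compound dose of 20 µM, 1% DMSO final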
LMPTP inh: blocks human LMPTP phosphatase; P24666; recombinant LMPTP-A, OMFP fluorogenic substrate, fluorescence intensity; inhibition, % at 20 µM; 360,000 tested, 0.22% active; AID 651560;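 active = compounds that cut the enzyme signal by at least half of the control window in the single-dose screen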;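 also: plate controls were DMSO wells with enzyme plus substrate for no effect and substrate without enzyme for full effect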
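Test system – LMPTP-A phosphatase enzyme · Quantity – 0.625 nM LMPTP-A final · Reagent – OMFP substrate, 400 µM final · Dosing – one test concentration per compound, 20 µM, with 3% DMSO overall · Timing – 50 min enzyme reaction at room temperature, protected from light · Detection – fluorescence intensity · Controls – substrate-only low control, DMSO enzyme-plus-substrate high control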
DNMT1 inh: DNMT1 (human) enzyme inhibition; DNMT1 molecular beacon, Hinp1I cleavage, fluorescence; inhibition (reported as % activation of signal), % at 10 µM; 360,000 tested, 0.83% active; P26358; AID 588458; in the data active = inhibition above about 50%
Scp1 inh: inhibitors of human Scp-1 phosphatase. Q9GZU7. Recombinant Scp1, phosphopeptide, malachite green phosphate absorbance. inhibition, % at 20 µM. 340,000 tested, 0.88% active;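 active = inhibition above about 50% at 20 µM, limit read from the data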;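 also: plate controls were DMSO wells with enzyme for no effect and wells lacking enzyme for full effect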
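Material – SCP-1 phosphatase catalytic domain, residues 76-261 · Buffer or medium – Acidic Tris acetate buffer with magnesium and detergent · Also added – Phospho 17-mer peptide substrate · Compound – single 20 µM dose, 1% DMSO · Times – 45 min room-temperature reaction, 5 min colour, 30 min stabiliser · Technique – Phosphate-binding colour reagent, absorbance read at 630 nm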
SUMO1 PPI mod: SUMO1-SIM interaction modulation; P63165; 360,000 tested, 0.33% active; SUMO1 binding to a labelled peptide, TR-FRET, 1 h; AID 602429; inhibition, % at 20 µM; in the data active = inhibition above about 37%
Target sequence (P63165 whole entry, looked up): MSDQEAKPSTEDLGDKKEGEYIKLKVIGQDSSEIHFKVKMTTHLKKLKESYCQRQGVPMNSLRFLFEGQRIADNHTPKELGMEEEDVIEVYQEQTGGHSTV
DNMT1 inh conf: DNMT1 inhibition confirmation, single concentration; shares compounds with DNMT1 inh; 2,300 tested, 8% active; inhibition, % at 10 µM; DNMT1 molecular beacon HinP1I cleavage, fluorescence;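 active = average inhibition of at least 30% in the single-concentration confirmation test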
DNMT1 interf: shows spectral interference in the DNMT1 beacon assay. shares compounds with DNMT1 inh. DNMT1 molecular beacon spectral interference counterscreen, fluorescence 485/520. activation (fluorescence interference), % at 10 µM. 2,300 tested, 1% active. AID 602387;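 active = activation of at least 30% at 10 µM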;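 also: DNMT1 catalytic domain with a HinP1I cleavage step and a FAM/dabcyl DNA beacon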
* = called active by the depositor; · = not tested or not shown. Sampled rows, rich in hits. Any-hit rate of the full collection: about 1.7%.

SMILES	STEP inh	LMPTP inh	DNMT1 inh	Scp1 inh	SUMO1 PPI mod	DNMT1 inh conf	DNMT1 interf
Cc1ccccc1N(CC(=O)NCCSc1ccccn1)S(=O)(=O)c1ccccc1	-4	-1	0	1	2	·	·
CCN(C(=O)C(C)Sc1nnc(-c2ccncc2)n1C)C1CCCCC1 (centres undefined)	-2	-1	6	-4	6	·	·
CCc1ccc(NC(=O)CN(c2ccc(OC)cc2)S(=O)(=O)c2c(C)nn(C)c2C)cc1	-3	0	2	-5	7	·	·
CC(=O)OCCNc1cc(N2CCN(C)CC2)c2noc3c2c1C(=O)c1ccccc1-3	5	4	-15	7	-35	·	·
COc1ccc(-c2csc(C(NC(C)=O)c3ccccc3)n2)cc1 (centres undefined)	-1	0	0	·	5	·	·
C=CC[C@@H](CC(=O)N[C@@H](CO)Cc1ccccc1)C(=O)N[C@H](COC(=O)[C@@H](CC=C)Cc1ccc(F)cc1)Cc1ccccc1	0	-1	62*	-5	4	0	1
CCOc1ccc(-n2c(SCC(=O)N3CCc4ccccc43)nnc2-c2c[nH]c3ccccc23)cc1	4	16	80*	13	15	-1	-6
CN(C)CCOCCOc1ccccc1-c1ccccc1	-1	-1	1	-4	-3	·	·
Cc1c(C)c2c(OCC(=O)Nc3cccnc3)cc3c(c2oc1=O)CCC(C)(C)O3	5	1	55*	-1	14	1	2
NC1=NC[C@H](Cc2ccc(O)cc2)N1CCc1cc(C(F)(F)F)cc(C(F)(F)F)c1	-1	-3	14	2	-17	·	·
O=C(COc1ccccc1[N+](=O)[O-])Nc1ccc2oc(=O)ccc2c1	6	13	18	1	22	·	·
CCOC(=O)CN1C(=O)N[C@@H](c2ccc(Br)cc2)C(C(=O)OC)=C1C	0	-1	2	-6	-1	·	·
O=C1c2ccccc2C(=O)N1CCc1c(-c2[nH]c3ccccc3c2CCN2C(=O)c3ccccc3C2=O)[nH]c2ccccc12	3	-2	56*	-4	3	3	1
CCCCc1c(C)nc2ccc(OC)cc2c1SCCC(=O)O	0	2	66*	17	7	5	3
CC1=C(C(=O)Nc2ccc(C)cc2C)C(c2ccc(Cl)cc2)n2nc(C(=O)OC(C)C)nc2N1 (centres undefined)	3	-3	57*	-4	-3	2	0
COc1ccccc1NS(=O)(=O)c1cc(C(=O)N2CCCC2)ccc1F	2	0	1	-3	-2	·	·
Cc1cc(C(C)(C)C)cc(C)c1COC(=O)CN1C(=O)NC2(CCCC2)C1=O	-3	-3	5	-3	5	·	·
O=C1C2C(C(=O)N1/N=C/c1ccc([N+](=O)[O-])o1)C1C=CC2C12CC2 (centres undefined)	2	0	-1	-2	-14	·	·
CN(CC(=O)Nc1ccccc1Cl)C(=O)COC(=O)c1ccc([N+](=O)[O-])s1	2	-1	65*	5	16	-2	-6
Cc1nn(C)c(C)c1NC(=O)CSc1nc(Cc2ccccc2)nc2c1cnn2-c1ccccc1	4	0	51*	7	-5	1	-1
C=CCNc1ncnc2sc(SC)nc12	2	1	2	-14	-3	·	·
N#Cc1ccccc1S(=O)(=O)NC(=O)[C@H]1O[C@@H](n2cnc3c(N)ncnc32)[C@H](O)[C@@H]1O	-1	-2	84*	·	2	4	-1
COc1cc(C(=O)N/N=C/c2ccc(OC(=O)c3ccccc3)c(OC)c2)ccc1O	3	2	-6	5	-2	·	·
COc1ccc(C(=O)NC(C)c2cccnc2)cc1S(=O)(=O)N(C)Cc1ccccc1 (centres undefined)	-2	0	0	-2	3	·	·
O=C(NCc1ccc(Cl)cc1Cl)Nc1nc([C@@H]2O[C@H](CO)[C@@H](O)[C@H](O)[C@H]2O)cs1	0	-1	-2	·	0	·	·
SMILES	STEP inh	LMPTP inh	DNMT1 inh	Scp1 inh	SUMO1 PPI mod	DNMT1 inh conf	DNMT1 interf
CCc1ccc(-c2cc(C(F)(F)F)n3nc(C(=O)Nc4cnn(Cc5ccc(C)cc5)c4)cc3n2)s1	20	3	56*	-4	-5	0	-7
COc1cccc(CN2CC(C(=O)N(C)C3CCOCC3)CCC2=O)c1 (centres undefined)	-2	0	-1	-8	-1	·	·
O=C(CCCSc1nc2ccccc2[nH]1)NC1CCCCC1	0	-1	7	4	-4	·	·
CCOC1=C2[C@@H](CN(S(=O)(=O)c3ccc(C)cc3)[C@H]2c2ccccc2F)[C@H]2C(=O)N(CC)C(=O)[C@H]2C1	0	0	2	·	3	·	·
NS(=O)(=O)c1cccc(NC(=O)COC(=O)CC2Sc3ccccc3NC2=O)c1 (centres undefined)	-4	0	-1	-5	8	·	·
C/C(=N\NC(=O)CSc1nc2nc(C)cc(C)n2n1)c1ccccc1	4	-2	1	-3	4	·	·
CC1CCN(C(=O)CSc2nc3c(c(=O)n2C)SC(C)C3)CC1 (centres undefined)	1	-1	67*	-5	1	7	9
CCOc1cc(NC(=O)c2ccco2)c(OCC)cc1NC(=O)COc1ccccc1C	-1	1	65*	-5	-2	0	-2
NC(=O)c1sc2nc(-c3ccco3)ccc2c1N	10	13	98*	4	37	5	5
CCCCCCCC(=O)Nc1ccc(C(=O)N/N=C/c2cccc([N+](=O)[O-])c2)cc1	24	0	78*	96*	0	5	2
Fc1cc(F)c2nc(Nc3nc4cc5c(cc4s3)OCO5)sc2c1	1	11	72*	1	83*	-1	-4
CCOC(=O)c1cc(-c2ccc(C)cc2)n(CC(=O)NCc2ccco2)c1C	1	-1	50*	-14	0	-1	2
COc1ccc(CCN2CC(C(=O)OCC(=O)Nc3c(C)nn(-c4ccccc4)c3C)CC2=O)cc1OC (centres undefined)	1	0	86*	1	6	4	4
Cn1nc([N+](=O)[O-])c2c(-c3nc4ccccc4s3)c(N)n(C3CCCCC3)c2c1=O	10	3	62*	6	-8	1	5
CN(C(=O)C1CCN(S(=O)(=O)c2cccs2)CC1)c1ccccc1	-5	-1	-1	-7	-1	·	·
O=C1N/C(=C/c2ccc(N3CCOCC3)o2)C(=O)N1c1ccccc1	-1	-2	-2	5	-13	·	·

High-throughput results (PubChem)
